Reference: ChEMBL document CHEMBL1140699, “Stereospecific high-affinity TRPV1 antagonists: chiral N-(2-benzyl-3-pivaloyloxypropyl) 2-[4-(methylsulfonylamino)phenyl]propionamide analogues” (J Med Chem, 2008)
Activity calls are given as the source filed them. The rule behind the calls is not given here.

Assays:
[1] = target: Transient receptor potential cation channel subfamily V member 1 (Rattus norvegicus) (UniProt O35433); test: Agonist activity at rat TRPV1 receptor expressed in CHO cells assessed as calcium 45 uptake at 30 uM; type: functional, cell-based
Sequence of Transient receptor potential cation channel subfamily V member 1 (Rattus norvegicus) (O35433 whole entry): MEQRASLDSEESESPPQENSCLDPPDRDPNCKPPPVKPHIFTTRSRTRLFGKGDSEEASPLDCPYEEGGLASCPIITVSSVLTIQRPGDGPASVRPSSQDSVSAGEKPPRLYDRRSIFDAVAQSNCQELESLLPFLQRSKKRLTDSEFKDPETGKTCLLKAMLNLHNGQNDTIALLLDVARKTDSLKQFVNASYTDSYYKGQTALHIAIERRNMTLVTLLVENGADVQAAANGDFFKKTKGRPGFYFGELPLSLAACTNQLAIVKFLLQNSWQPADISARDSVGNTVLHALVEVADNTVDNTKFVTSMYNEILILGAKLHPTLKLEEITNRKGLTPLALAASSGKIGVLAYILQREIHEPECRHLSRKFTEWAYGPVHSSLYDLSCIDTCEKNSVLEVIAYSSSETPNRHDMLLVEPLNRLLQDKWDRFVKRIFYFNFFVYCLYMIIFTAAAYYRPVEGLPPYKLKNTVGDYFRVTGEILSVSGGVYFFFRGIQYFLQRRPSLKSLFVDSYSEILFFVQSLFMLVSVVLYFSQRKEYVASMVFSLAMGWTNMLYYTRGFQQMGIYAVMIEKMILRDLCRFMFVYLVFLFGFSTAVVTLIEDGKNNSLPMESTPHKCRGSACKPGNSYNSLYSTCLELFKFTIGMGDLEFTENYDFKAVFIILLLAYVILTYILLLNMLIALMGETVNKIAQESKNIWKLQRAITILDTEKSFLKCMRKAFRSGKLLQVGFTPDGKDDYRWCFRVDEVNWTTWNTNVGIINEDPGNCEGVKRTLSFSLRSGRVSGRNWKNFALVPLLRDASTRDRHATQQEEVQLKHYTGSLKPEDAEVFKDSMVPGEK
In short: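 45Ca2+ uptake in CHO cells heterologously expressing rat TRPV1 (CHO/VR1). Compounds tested for agonism at 30 µM and scored as not effective or weakly effective. Results from 1–5 experiments.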

[2] = target: Transient receptor potential cation channel subfamily V member 1 (Rattus norvegicus) (UniProt O35433); test: Agonist activity at rat TRPV1 receptor expressed in CHO cells assessed as calcium 45 uptake relative to 300 nM capsaicin; type: functional, cell-based
[3] = target: T1, Transient receptor potential cation channel subfamily V member 1 (Rattus norvegicus, UniProt O35433); test: Displacement of [3H]RTX from rat TRPV1 receptor expressed in CHO cells; type: cell-based
T1 sequence (O35433 whole entry): as above
In short: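 Competitive binding against [3H]resiniferatoxin in CHO cells heterologously expressing rat TRPV1 (CHO/VR1). Affinity reported as Ki.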

[4] = target: Transient receptor potential cation channel subfamily V member 1 (Rattus norvegicus) (UniProt O35433); test: Antagonist activity at rat TRPV1 receptor expressed in CHO cells assessed as capsaicin-induced calcium 45 uptake; type: functional, cell-based; design: concentration or dose not given beside the values
In short: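 Chinese hamster ovary cells heterologously expressing rat TRPV1 (CHO/VR1). Compounds were tested as antagonists of 150 nM capsaicin-induced ⁴⁵Ca²⁺ uptake. Antagonism was reported as Ki, with activity scored at 30 µM where potency was low. Results come from 1–5 experiments.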

[5] = target: Transient receptor potential cation channel subfamily V member 1 (Rattus norvegicus) (UniProt O35433); test: (§1) Antagonist activity at rat TRPV1 receptor expressed in CHO cells assessed as calcium 45 uptake; type: functional, cell-based
[6] = target: T1, Transient receptor potential cation channel subfamily V member 1; test: as §1; type: functional, cell-based

SMILES | Activity [1] | other results
Cc1ccc(CC(CNC(=S)NCc2ccc(NS(C)(=O)=O)c(F)c2)COC(=O)C(C)(C)C)cc1C (configuration not stated) | inactive | 
Cc1ccc(CC(CNC(=O)C2(c3ccc(NS(C)(=O)=O)cc3)CC2)COC(=O)C(C)(C)C)cc1C (configuration not stated) | inactive | 
C[C@@H](C(=O)NC[C@@H](COC(=O)C(C)(C)C)Cc1ccc(C(C)(C)C)cc1)c1ccc(NS(C)(=O)=O)c(F)c1 |  | Activity [2]: 9%
C[C@H](C(=O)NC[C@@H](COC(=O)C(C)(C)C)Cc1ccccc1)c1ccc(NS(C)(=O)=O)c(F)c1 | inactive | Ki [3]: 16.5 nM
CC(C(=O)NCC(COC(=O)C(C)(C)C)Cc1ccc(C(C)(C)C)cc1)c1ccc(NS(C)(=O)=O)c(Cl)c1 (configuration not stated) |  | Activity [4]: 61%
COc1cc(C2(C(=O)NCC(COC(=O)C(C)(C)C)Cc3ccc(C)c(C)c3)CC2)ccc1NS(C)(=O)=O (configuration not stated) | inactive | 
CC(C(=O)NCC(COC(=O)C(C)(C)C)Cc1ccc(C(C)(C)C)cc1)c1ccc(NS(C)(=O)=O)c(F)c1 (configuration not stated) |  | Activity [2]: 8%; Activity [4]: 95%
C[C@H](C(=O)NC[C@H](COC(=O)C(C)(C)C)Cc1ccc(C(C)(C)C)cc1)c1ccc(NS(C)(=O)=O)c(Cl)c1 | inactive | 
COc1cc(C(C)C(=O)NCC(COC(=O)C(C)(C)C)Cc2ccc(C(C)(C)C)cc2)ccc1NS(C)(=O)=O (configuration not stated) |  | Activity [2]: 40%; Activity [5]: inactive
Cc1ccc(CC(CNC(=O)C(C)(C)c2ccc(NS(C)(=O)=O)cc2)COC(=O)C(C)(C)C)cc1C (configuration not stated) | inactive | 
C[C@@H](C(=O)NC[C@H](COC(=O)C(C)(C)C)Cc1ccc(C(C)(C)C)cc1)c1ccc(NS(C)(=O)=O)c(F)c1 | inactive | 
Cc1ccc(CC(CNC(=O)Cc2ccc(NS(C)(=O)=O)c(F)c2)COC(=O)C(C)(C)C)cc1C (configuration not stated) |  | Activity [4]: 71%
CC(C)(C)C(=O)OCC(CNC(=O)Cc1ccc(NS(C)(=O)=O)c(F)c1)Cc1ccc(C(C)(C)C)cc1 (configuration not stated) |  | Activity [2]: 7%; Ki [6]: 440 nM; Activity [4]: 56%
C=C(C)[C@]12C[C@@H](C)[C@@]34O[C@](Cc5ccccc5)(O[C@@H]1[C@@H]3C=C(COC(=O)Cc1cc(I)c(O)c(OC)c1)C[C@]1(O)C(=O)C(C)=C[C@@H]41)O2 [IODORESINIFERATOXIN] | inactive | Ki [3]: 0.61 nM; Ki [6]: 12.2 nM
Cc1ccc(CC(CNC(=O)C(C)c2ccc(NS(C)(=O)=O)cc2)COC(=O)C(C)(C)C)cc1C (configuration not stated) | inactive | 
COc1cc(C(C)C(=O)NCC(COC(=O)C(C)(C)C)Cc2ccc(C)c(C)c2)ccc1NS(C)(=O)=O (configuration not stated) |  | Activity [2]: 10%; Activity [4]: 63%
C[C@H](C(=O)NC[C@@H](COC(=O)C(C)(C)C)Cc1ccc(C(C)(C)C)cc1)c1ccc(NS(C)(=O)=O)c(Cl)c1 | inactive | 
C[C@H](C(=O)NC[C@H](COC(=O)C(C)(C)C)Cc1ccc(C(C)(C)C)cc1)c1ccc(NS(C)(=O)=O)c(F)c1 | inactive | Ki [3]: 4.12 nM
C[C@H](C(=O)NC[C@H](COC(=O)C(C)(C)C)Cc1ccccc1)c1ccc(NS(C)(=O)=O)c(F)c1 | inactive | 
Cc1ccc(CC(CNC(=O)C2(c3ccc(NS(C)(=O)=O)c(F)c3)CC2)COC(=O)C(C)(C)C)cc1C (configuration not stated) | inactive | 
C[C@@H](C(=O)NC[C@@H](COC(=O)C(C)(C)C)Cc1ccccc1)c1ccc(NS(C)(=O)=O)c(F)c1 | inactive | 
Cc1ccc(CC(CNC(=O)C(C)c2ccc(NS(C)(=O)=O)c(F)c2)COC(=O)C(C)(C)C)cc1C (configuration not stated) | inactive | 
CC(C(=O)NCC(COC(=O)C(C)(C)C)Cc1ccc(C(C)(C)C)cc1)c1ccc(NS(C)(=O)=O)cc1 (configuration not stated) | inactive | 
Oc1cc2c(cc1O)CN(C(=S)NCCc1ccc(Cl)cc1)CCC2 | inactive | 
Cc1ccc(CC(CNC(=O)C(C)(C)c2ccc(NS(C)(=O)=O)c(F)c2)COC(=O)C(C)(C)C)cc1C (configuration not stated) | inactive | Ki [3]: 280 nM
C[C@@H](C(=O)NC[C@H](COC(=O)C(C)(C)C)Cc1ccccc1)c1ccc(NS(C)(=O)=O)c(F)c1 | inactive | 
C[C@H](C(=O)NC[C@@H](COC(=O)C(C)(C)C)Cc1ccc(C(C)(C)C)cc1)c1ccc(NS(C)(=O)=O)c(F)c1 | inactive | Ki [3]: 6.26 nM
Cc1ccc(CC(CNC(=O)C(C)c2ccc(NS(C)(=O)=O)c(Cl)c2)COC(=O)C(C)(C)C)cc1C (configuration not stated) |  | Activity [2]: 16%
CC(C)(C)C(=O)OCC(CNC(=S)NCc1ccc(NS(C)(=O)=O)c(F)c1)Cc1ccc(C(C)(C)C)cc1 (configuration not stated) |  | Activity [2]: 5%; Ki [6]: 52 nM
COc1cc(C(C)(C)C(=O)NCC(COC(=O)C(C)(C)C)Cc2ccc(C)c(C)c2)ccc1NS(C)(=O)=O (configuration not stated) | inactive | 
